According to ChEMBL document CHEMBL3091418, “Discovery of a novel activator of 5-lipoxygenase from an anacardic acid derived compound collection” (Bioorg Med Chem, 2013):
The source made the active and inactive calls. The rule behind the calls is not given here.

How the values were obtained:
[1] = biological target: T1, Prostaglandin G/H synthase 2 (Homo sapiens) (UniProt P35354); assay: Inhibition of human COX2 using arachidonic acid as substrate assessed as formation of TMPD at 50 uM incubated for 5 mins prior to substrate addition measured after 5 mins by spectrophotometry
T1 sequence (whole entry): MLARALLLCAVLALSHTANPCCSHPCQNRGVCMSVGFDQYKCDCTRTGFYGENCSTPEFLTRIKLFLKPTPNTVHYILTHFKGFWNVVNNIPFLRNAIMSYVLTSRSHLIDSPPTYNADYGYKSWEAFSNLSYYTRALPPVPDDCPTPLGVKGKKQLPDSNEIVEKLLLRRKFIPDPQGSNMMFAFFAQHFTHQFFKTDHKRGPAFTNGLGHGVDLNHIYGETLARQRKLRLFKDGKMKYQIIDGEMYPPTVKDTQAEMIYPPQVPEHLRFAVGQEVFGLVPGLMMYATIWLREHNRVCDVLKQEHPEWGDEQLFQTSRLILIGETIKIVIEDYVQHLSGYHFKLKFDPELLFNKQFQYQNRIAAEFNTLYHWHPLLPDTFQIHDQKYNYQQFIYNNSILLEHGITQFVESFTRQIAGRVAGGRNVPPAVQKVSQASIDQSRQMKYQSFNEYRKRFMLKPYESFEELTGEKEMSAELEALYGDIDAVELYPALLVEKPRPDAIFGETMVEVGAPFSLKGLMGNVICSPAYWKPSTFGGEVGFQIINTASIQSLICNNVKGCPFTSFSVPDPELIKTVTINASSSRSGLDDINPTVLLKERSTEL
Summary of the method: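 Human recombinant COX-2 (1:1000) in 0.1 M Tris pH 8.0 with hematin, pre-incubated 5 min at room temperature with 50 μM compound. TMPD and arachidonic acid then added and incubated 5 min at room temperature. Oxidized TMPD read at 550 nm. Controls: DMSO (100%) and no arachidonic acid. Triplicate, mean ± SD.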

[2] = biological target: T2, Polyunsaturated fatty acid 5-lipoxygenase (Homo sapiens) (UniProt P09917); assay: Inhibition of human 5-LOX using lionleic acid as substrate assessed as formation of 13-HPOD at 50 uM incubated for 10 mins prior to substrate addition measured after 10 secs by UV absorbance assay
T2 sequence (whole entry): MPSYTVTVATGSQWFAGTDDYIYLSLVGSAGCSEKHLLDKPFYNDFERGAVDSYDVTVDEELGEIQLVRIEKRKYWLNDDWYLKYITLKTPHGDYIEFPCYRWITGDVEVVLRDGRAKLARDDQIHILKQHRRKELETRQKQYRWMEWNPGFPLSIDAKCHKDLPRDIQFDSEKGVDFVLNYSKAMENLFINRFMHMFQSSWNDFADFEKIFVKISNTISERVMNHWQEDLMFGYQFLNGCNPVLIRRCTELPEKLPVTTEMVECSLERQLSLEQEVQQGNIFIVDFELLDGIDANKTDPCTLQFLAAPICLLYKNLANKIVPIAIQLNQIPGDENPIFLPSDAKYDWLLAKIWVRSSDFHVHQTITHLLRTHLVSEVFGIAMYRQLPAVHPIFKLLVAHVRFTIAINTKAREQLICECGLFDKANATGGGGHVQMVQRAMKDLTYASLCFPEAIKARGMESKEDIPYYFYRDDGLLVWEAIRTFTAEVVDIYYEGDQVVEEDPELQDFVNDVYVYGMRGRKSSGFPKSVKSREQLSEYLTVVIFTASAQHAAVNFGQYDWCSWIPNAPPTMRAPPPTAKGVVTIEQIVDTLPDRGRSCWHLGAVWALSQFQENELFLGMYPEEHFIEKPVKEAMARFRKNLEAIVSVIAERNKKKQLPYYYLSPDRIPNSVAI
Summary of the method: (§1)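 Recombinant human 5-LOX (1:4000 dilution) in 50 mM Tris pH 7.5 with 2 mM EDTA, 2 mM CaCl2 and ATP, pre-incubated 10 min at room temperature with 50 μM compound (DMSO stock diluted in buffer). Linoleic acid (100 μM final) then added. Conjugated-diene HPOD formation read at 234 nm over 20 min, starting after 10 s mixing. Activity given relative to DMSO control (100%) and no-enzyme blank (0%). Triplicate.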

[3] = biological target: T2, Polyunsaturated fatty acid 5-lipoxygenase (Homo sapiens); assay: Activation of human 5-LOX using lionleic acid as substrate assessed as formation of 13-HPOD incubated for 10 mins prior to substrate addition measured after 10 secs by UV absorbance assay; summary of the method: as §1
[4] = biological target: T2, Polyunsaturated fatty acid 5-lipoxygenase (Homo sapiens); assay: Binding affinity to human 5-LOX-linoleic acid complex at <10 uM by Lineweaver-Burk plot analysis relative to human 5-LOX
[5] = biological target: T2, Polyunsaturated fatty acid 5-lipoxygenase (Homo sapiens); assay: Modulation of human 5-LOX using linoleic acid as substrate at 50 uM; summary of the method: as §1
[6] = Critical micelle concentration of the compound in 50 mM Tris buffer containing 2 mM EDTA, 2 mM CaCl2 at pH 7.5 at 19 degC; assay type: ADME
Summary of the method: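 Surface tension measured across a range of compound concentrations in the 5-LOX assay buffer at room temperature (19 °C) and plotted against log concentration. The CMC was read from this plot.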

[7] = biological target: T2, Polyunsaturated fatty acid 5-lipoxygenase (Homo sapiens); assay: Modulation of human 5-LOX using arachidonic acid as substrate at 50 uM
Summary of the method: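 Human 5-LOX in Tris pH 7.5 buffer with EDTA and CaCl2, pre-incubated 10 min with 50 μM compound. Substrate was arachidonic acid, 100 μM final. Residual activity measured by UV absorbance of conjugated diene product, relative to an uninhibited control.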

[8] = biological target: T2, Polyunsaturated fatty acid 5-lipoxygenase (Homo sapiens); assay: Binding affinity to human 5-LOX using linoleic acid as substrate by Lineweaver-Burk plot analysis
[9] = biological target: T2, Polyunsaturated fatty acid 5-lipoxygenase (Homo sapiens); assay: Non-essential mixed type activation of human 5-LOX assessed as decrease in Km (app) at 12.5 to 25 uM by Michaelis-Menten/ Lineweaver-Burk plot analysis in presence of lonoleic acid
Summary of the method: (§2)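 Human 5-LOX, conjugated diene read at 234 nm (ε = 25000 M−1cm−1). ATP fixed at 100 μM, linoleic acid varied over 37.5–300 μM, activator at 0, 12.5 or 25 μM. Km(app) and Vmax(app) taken from Michaelis-Menten and Lineweaver-Burk plots. Triplicate, mean ± SD.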

[10] = biological target: T2, Polyunsaturated fatty acid 5-lipoxygenase (Homo sapiens); assay: Non-competitive activation of human 5-LOX using linoleic acid as substrate assessed as increase in Vmax (app) at 12.5 to 25 uM by Lineweaver-Burk plot analysis in presence of ATP
Summary of the method: (§3)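 Human 5-LOX, UV assay at 234 nm as in screening. Initial velocities measured with ATP varied over 12.5–200 μM, linoleic acid fixed at 100 μM, and activator at 0, 12.5 or 25 μM. Vmax(app) and Km(app) obtained from Michaelis-Menten and Lineweaver-Burk plots. Triplicate.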

[11] = biological target: T2, Polyunsaturated fatty acid 5-lipoxygenase (Homo sapiens); assay: Activation of human 5-LOX using lionleic acid as substrate assessed as formation of 13-HPOD at 50 uM incubated for 10 mins prior to substrate addition measured after 10 secs by UV absorbance assay; summary of the method: as §1
[12] = biological target: T2, Polyunsaturated fatty acid 5-lipoxygenase (Homo sapiens); assay: Binding affinity to human 5-LOX-linoleic acid complex by Lineweaver-Burk plot analysis
[13] = biological target: T2, Polyunsaturated fatty acid 5-lipoxygenase (Homo sapiens); assay: Non-essential mixed type activation of human 5-LOX assessed as increase in Vmax (app) at 12.5 to 25 uM by Michaelis-Menten/ Lineweaver-Burk plot analysis in presence of linoleic acid; summary of the method: as §2
[14] = biological target: T2, Polyunsaturated fatty acid 5-lipoxygenase (Homo sapiens); assay: Non-competitive activation of human 5-LOX using linoleic acid as substrate assessed as increase in Vmax (app) at 12.5 to 25 uM by Michaelis-Menten equation analysis in presence of ATP; summary of the method: as §3
[15] = Critical micelle concentration of the compound in 50 mM Tris buffer with 2 mM EDTA and 2 mM CaCl2 at pH 7.5 at 19 degC
[16] = biological target: T3, Polyunsaturated fatty acid 5-lipoxygenase (Homo sapiens, UniProt P09917); assay: Binding affinity to human 5-LOX using linoleic acid as substrate
T3 sequence (P09917 whole entry): T2 sequence (whole entry)
Summary of the method: (§4)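 Human 5-LOX in 50 mM Tris pH 7.5 with 2 mM EDTA and 2 mM CaCl2, pre-incubated 10 min at room temperature with the modulator at fixed 0–50 μM. Linoleic acid was varied 37.5–300 μM with ATP at 100 μM. Initial rates came from the 234 nm diene absorbance, in triplicate. Dissociation constants for free and substrate-bound enzyme were derived by Lineweaver-Burk slope/intercept re-plots.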

[17] = biological target: T3, Polyunsaturated fatty acid 5-lipoxygenase; assay: Binding affinity to human 5-LOX-linoleic acid complex; summary of the method: as §4

inhibition [1]	inhibition [2]	Structure (SMILES)	other results
< 50%	Active	CCCCCCCCCCCCCCCc1cccc(O)c1C(=O)O	–
< 50%	–	CCCCCCCCCCc1ccc(CCc2cc(O)cc(O)c2C(=O)O)cc1	–
< 50%	Active	CCCCCCCCCCCCCCCc1cc(O)cc(O)c1C(=O)O	–
< 50%	–	CCCCCCCc1ccc(CCc2cccc(O)c2C(=O)O)cc1	–
< 50%	Active	CCCCCCCCCCc1cccc(O)c1C(=O)O	–
< 50%	Active	CCCCCc1cccc(O)c1C(=O)O	–
< 50%	–	CCCCCCCCCCCCCCOc1cccc(O)c1C(=O)O	–
< 50%	–	CCCCCCCCCOc1cccc(O)c1C(=O)O	–

Further lines, the compound ahead of its results:

Structure (SMILES)	inhibition [1]	inhibition [2]	other results
CCCCCCCCCOc1cccc(COc2cccc(O)c2C(=O)O)c1	< 50%	–	–
CCCCCOc1ccc(COc2cccc(O)c2C(=O)[O-])cc1.[K+]	< 50%	–	Activity [3]: Dose-dependent effect; fold change (FC) [4]: 50; Activity [5]: Active; CMC [6]: 628 µM; Activity [7]: inactive; Ka [8]: 8.65 µM; Activity [9]: Active; Activity [10]: Active; Activity [11]: Active; Ka [12]: 380 nM; Activity [13]: Active; Activity [14]: Active
CCCCCCCOc1cccc(COc2cccc(O)c2C(=O)O)c1	< 50%	–	–
Oc1ccccc1-c1nc2ccccc2o1	50%	inactive	–
CCCCCCCOc1ccc(COc2cccc(O)c2C(=O)O)cc1	< 50%	inactive	–
CCCCC/C=C\C/C=C\CCCCCCCC(=O)O [LINOLEIC ACID]	–	–	CMC [15]: 185 µM
CCCCCCCCCOc1ccc(COc2cccc(O)c2C(=O)O)cc1	< 50%	inactive	–
CC(C)CCCC(C)CCOc1ccc(COc2cccc(O)c2C(=O)[O-])cc1.[K+] (configuration not stated)	< 50%	50%	Ki [16]: 70.3 µM; Ki [17]: 140 µM; Activity [5]: Active; CMC [6]: 395 µM; Activity [7]: inactive
CCCCCCCc1ccc(CCc2cc(O)cc(O)c2C(=O)O)cc1	< 50%	–	–
